Here are results for eleven compounds from ChEMBL document CHEMBL1123857, “Pyridonecarboxylic acids as antibacterial agents. 9. Synthesis and antibacterial activity of 1-substituted 6-fluoro-1,4-dihydro-4-oxo-7-(4-pyridyl)-1,8-naphthyridine-3-carboxylic acids” (1987).

Converted amounts (≈) assume the structure as drawn.

The test system of experiment [1] is Escherichia coli. In words: Compound was tested in vitro for antibacterial activity against the microbial strain Escherichia coli NIHJ JC-2. The experiment is classed as functional.
Experiment [2] deals with Pseudomonas aeruginosa. In words: Compound was tested in vitro for antibacterial activity against the microbial strain Pseudomonas aeruginosa 12. It is filed as functional.
For experiment [3], the system named is Staphylococcus aureus. In words: Compound was tested in vitro for antibacterial activity against the microbial strain Staphylococcus aureus 209P JC-1. The experiment is classed as functional.
Experiment [4] concerns Pseudomonas aeruginosa. The experiment in a line: Compound was tested in vitro for antibacterial activity against the microbial strainP. aeruginosa 12. It is filed as functional. Put shortly: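 MIC (µg/mL) was determined by twofold agar dilution on Mueller-Hinton agar at pH 7.4. Inocula were about 10⁶ CFU. Growth was read after 20 h incubation at 37 °C.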
For experiment [5], the species on record is Mus musculus. The experiment in a line: Antibacterial activity (oral efficacy) against systemic infections due to Staphylococcus aureus 50774 microbial strains in mice was determined. It is filed as functional. Put shortly: (§1)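 Male Std-ddY mice (20 ± 2 g), in groups of 10 or more, were infected with S. aureus 50774 (iv, 5×10^8 cells), E. coli P-5101 (ip, 9×10^6 cells) or P. aeruginosa 12 (ip, 4×10^3 cells). Compounds were suspended in 0.2% sodium (carboxymethyl)cellulose and dosed orally at 0 and 6 h postinfection. Survival was scored at 2 weeks for S. aureus and at 1 week for the others.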

Experiment [6] deals with Mus musculus. The experiment in a line: Antibacterial activity against Escherichia coli P-5101 microbial strains in mice was determined expressed as ED50 (mg/kg). The experiment is classed as functional. Put shortly: as §1
For experiment [7], the system named is Mus musculus. In words: Antibacterial activity against Pseudomonas aeruginosa 12 microbial strains in mice was determined expressed as ED50 (mg/kg). It is filed as functional. Put shortly:
as §1

Experiment [8] deals with Escherichia coli. The experiment in a line: Antibacterial activity against Escherichia coli P-5101 microbial strains was determined expressed as MIC.
Experiment [9] relates to Pseudomonas aeruginosa. In words: Antibacterial activity against Pseudomonas aeruginosa 12 microbial strains; was determined expressed as MIC.
In experiment [10] the test system is Staphylococcus aureus. The experiment in a line: Antibacterial activity against Staphylococcus aureus 50774 microbial strains; was determined expressed as MIC.
In experiment [11] the test system is Escherichia coli. In words: Antibacterial activity against Escherichia coli P-5101 microbial strains; was determined expressed as MIC.
For experiment [12], the system named is Staphylococcus aureus. In words: Antibacterial activity against Staphylococcus aureus 50774 microbial strains; was determined expressed as MIC. This is another data set of the same source.

One may read the MIC as the lowest concentration that inhibits growth of the organism. Read a high MIC as a need for much substance. Usually ED50 stands for the midpoint of the dose-response relation. A high value points to weaker potency.

For `C=Cn1cc(C(=O)O)c(=O)c2cc(F)c(N3CCNCC3)nc21`, the results for the minimum inhibitory concentration (MIC) with Escherichia coli [1], against Pseudomonas aeruginosa [2] and against Staphylococcus aureus [3] were 0.1 µg/mL (≈ 0.314 µM), 0.39 µg/mL (≈ 1.23 µM) and 1.56 µg/mL (≈ 4.9 µM), respectively.
For `CCn1cc(C(=O)O)c(=O)c2cc(F)c(-c3ccncc3)nc21`, in that order: 0.2 µg/mL (≈ 0.638 µM), 3.13 µg/mL (≈ 9.99 µM) and 0.39 µg/mL (≈ 1.24 µM).
On the same counts, the results for `O=C(O)c1cn(CCO)c2nc(-c3ccncc3)c(F)cc2c1=O` are 1.56 µg/mL (≈ 4.74 µM), 50 µg/mL (≈ 152 µM) and 50 µg/mL (≈ 152 µM).
For `CCn1cc(C(=O)O)c(=O)c2ccc(-c3ccncc3)nc21`, in that order: 0.78 µg/mL (≈ 2.64 µM), 12.5 µg/mL (≈ 42.3 µM) and 1.56 µg/mL (≈ 5.28 µM).
In the case of `CCn1cc(C(=O)O)c(=O)c2ccc(N3CCNCC3)nc21`, the figures for the minimum inhibitory concentration (MIC) in the experiment on Escherichia coli [1], in the experiment with Pseudomonas aeruginosa [4] and in the experiment on Staphylococcus aureus [3] were 6.25 µg/mL (≈ 20.7 µM), 12.5 µg/mL (≈ 41.3 µM) and 12.5 µg/mL (≈ 41.3 µM), respectively.
Take `C=Cn1cc(C(=O)O)c(=O)c2cc(F)c(-c3ccncc3)nc21`: the MIC is 0.78 µg/mL (≈ 2.51 µM) in the experiment on Escherichia coli [1], 6.25 µg/mL (≈ 20.1 µM) in the experiment on Pseudomonas aeruginosa [2] and 1.56 µg/mL (≈ 5.01 µM) against Staphylococcus aureus [3].
As for `O=C(O)c1cn(CCF)c2nc(N3CCNCC3)c(F)cc2c1=O`, the minimal inhibitory concentration (MIC) was determined as 0.2 µg/mL (≈ 0.591 µM) against Escherichia coli [1], 0.78 µg/mL (≈ 2.31 µM) against Pseudomonas aeruginosa [2] and 0.39 µg/mL (≈ 1.15 µM) in the experiment with Staphylococcus aureus [3].
For `O=C(O)c1cn(C2CC2)c2nc(-c3ccncc3)c(F)cc2c1=O`, the MIC stood at 0.1 µg/mL (≈ 0.307 µM) in the experiment on Escherichia coli [1]; 0.78 µg/mL (≈ 2.4 µM) against Pseudomonas aeruginosa [2]; 0.2 µg/mL (≈ 0.615 µM) against Staphylococcus aureus [3]; 0.05 µg/mL (≈ 0.154 µM) in the experiment on Escherichia coli [8]; 0.78 µg/mL (≈ 2.4 µM) against Pseudomonas aeruginosa [9]; 0.1 µg/mL (≈ 0.307 µM) in the experiment on Staphylococcus aureus [10]. Also, the figures for the ED50 in the experiment listed under Mus musculus [5], in the experiment with Mus musculus [6] and in the experiment with Mus musculus [7] were 5.43 mg/kg, 4.48 mg/kg and 15 mg/kg, respectively.
With `O=C(O)c1cn(CCF)c2nc(-c3ccncc3)c(F)cc2c1=O`, the MIC in the experiment on Escherichia coli [1] was 0.2 µg/mL (≈ 0.604 µM); in the experiment on Pseudomonas aeruginosa [2], 1.56 µg/mL (≈ 4.71 µM); in the experiment with Staphylococcus aureus [3], 0.39 µg/mL (≈ 1.18 µM); in the experiment with Escherichia coli [8], 0.1 µg/mL (≈ 0.302 µM); against Pseudomonas aeruginosa [9] it was 1.56 µg/mL (≈ 4.71 µM); against Staphylococcus aureus [10], 0.39 µg/mL (≈ 1.18 µM). For the same compound, the median effective dose (ED50) in the experiment listed under Mus musculus [5] came out at 3.37 mg/kg; with Mus musculus [6] it was 4.91 mg/kg; in the experiment on Mus musculus [7], 14.9 mg/kg.
In the case of `CCn1cc(C(=O)O)c(=O)c2cc(F)c(N3CCNCC3)nc21` [ENOXACIN], the minimum inhibitory concentration (MIC) was 0.2 µg/mL (≈ 0.624 µM) in the experiment with Escherichia coli [1]; 0.78 µg/mL (≈ 2.44 µM) against Pseudomonas aeruginosa [2]; 0.78 µg/mL (≈ 2.44 µM) against Staphylococcus aureus [3]; 0.1 µg/mL (≈ 0.312 µM) against Escherichia coli [11]; 0.78 µg/mL (≈ 2.44 µM) against Pseudomonas aeruginosa [9]; 0.78 µg/mL (≈ 2.44 µM) against Staphylococcus aureus [12]. For the same compound, the median effective dose (ED50) is 10 mg/kg in the experiment listed under Mus musculus [5], 1.9 mg/kg in the experiment with Mus musculus [6] and 9 mg/kg with Mus musculus [7].
Regarding `CCn1cc(C(=O)O)c(=O)c2ccc(-c3ccncc3)cc21` [ROSOXACIN], the minimum inhibitory concentration (MIC) against Escherichia coli [1] was 0.39 µg/mL (≈ 1.33 µM); with Pseudomonas aeruginosa [2] it was 3.13 µg/mL (≈ 10.6 µM); in the experiment with Staphylococcus aureus [3], 0.78 µg/mL (≈ 2.65 µM); with Escherichia coli [8], 0.2 µg/mL (≈ 0.68 µM); in the experiment with Pseudomonas aeruginosa [9], 3.13 µg/mL (≈ 10.6 µM); in the experiment with Staphylococcus aureus [10], 0.39 µg/mL (≈ 1.33 µM). Further, the median effective dose (ED50) came out at 6.8 mg/kg in the experiment filed under Mus musculus [5], 7.3 mg/kg with Mus musculus [6] and 29.2 mg/kg in the experiment on Mus musculus [7].
